Source: PubChem BioAssay
MEKK2 mut-MEK5 – signal of MEK5 binding to mutant human MEKK2 PB1 domain. bead flow cytometry, Alexa488-MEK5 binding to MEKK2 mutant. percent response, % at 10 µM. hit rate 0.35% among 290,000. AID 1530; in the data active = percent response above about 24%, passing the limit was not always enough
MEKK3 PB1 HTS – raises or lowers MEK5 binding to the human MEKK3 PB1 domain; hit rate 1.4% among 290,000; Q99759; binding response (% of control), % at 10 µM; bead-based flow cytometry, Alexa488-MEK5 binding to MEKK3; actives lie on both sides; 0 = blocked by unlabeled MEK5, 100 = vehicle; AID 1529;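 active = binding response more than 3 SD above or below the average of its plate-row segment, actives on both sides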;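 note: Alexa488 bead fluorescence after subtracting the streptavidin-only scavenger bead signal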
Target sequence (Q99759 whole entry, looked up, the tested form may be a part): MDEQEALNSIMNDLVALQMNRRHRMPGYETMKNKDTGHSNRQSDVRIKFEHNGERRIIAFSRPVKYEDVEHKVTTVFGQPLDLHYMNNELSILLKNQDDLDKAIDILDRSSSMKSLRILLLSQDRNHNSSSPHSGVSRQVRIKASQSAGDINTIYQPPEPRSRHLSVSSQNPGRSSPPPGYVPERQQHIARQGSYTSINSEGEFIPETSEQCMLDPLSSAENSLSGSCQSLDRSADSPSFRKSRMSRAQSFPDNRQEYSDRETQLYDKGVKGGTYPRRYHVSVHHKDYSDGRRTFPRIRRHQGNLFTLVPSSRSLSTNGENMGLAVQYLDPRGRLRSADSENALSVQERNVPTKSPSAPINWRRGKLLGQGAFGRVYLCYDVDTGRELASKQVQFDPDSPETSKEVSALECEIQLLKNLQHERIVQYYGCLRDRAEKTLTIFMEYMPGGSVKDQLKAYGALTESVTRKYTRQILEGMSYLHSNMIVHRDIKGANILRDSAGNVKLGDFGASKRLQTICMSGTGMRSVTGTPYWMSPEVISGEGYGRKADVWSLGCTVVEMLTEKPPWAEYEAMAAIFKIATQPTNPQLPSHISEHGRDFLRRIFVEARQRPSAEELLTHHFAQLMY
ABCG2 block – inhibitors of human ABCG2 transporter, ABCB1 counter-screen; hit rate 0.1% among 190,000; IgMXP3 cells, JC-1 efflux, flow cytometry; Q9UNQ0; inhibition, % at 6.6 µM;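 active = inhibition above 80%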;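 note: 0% = DMSO and 100% = nicardipine control wells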
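Assay system – ABCG2 IgMXP3 and barcoded ABCB1 CCRF-Adr cell mix · Input – 3 million cells/mL in well · Reagent – JC-1 fluorescent substrate · Compound – single test compound dose, 6.6 µM final · Timing – 10 min exposure at 25 °C with rotation, no wash · Detection – flow cytometry of retained JC-1 fluorescence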
MEKK2wt PB1 HTS – raises or lowers MEK5 binding to wildtype human MEKK2 PB1 domain; Q9Y2U5; bead flow cytometry, Alexa488-MEK5 binding to MEKK2 WT; actives lie on both sides; binding response (% of control), % at 10 µM; hit rate 1.1% among 290,000; AID 1531; in the data active = binding response below about 67% or above about 130%
ABCB1 block – inhibitors of human ABCB1 transporter, ABCG2 counter-screen; CCRF-Adr cells, JC-1 efflux, flow cytometry; inhibition, % at 6.6 µM; hit rate 0.067% among 190,000; in the data active = inhibition above about 40%;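 note: 0% = vehicle and 100% = reference inhibitor; higher value means more JC-1 retained so stronger ABCB1 efflux block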
WT yeast gro inh – growth inhibition of WT yeast, mitochondrial fusion screen. hit rate 2.1% among 190,000. mitochondrial fusion phenotypic screen, WT strain. inhibition, % at 10 µM. AID 1362; in the data active = inhibition above about 58%; tested in S. cerevisiae
* marks the source's active call; other numbers are inactive results; · = no result given; [ ] = remark or other dose. Most compounds without a hit are left out; they make up all but 3.5% or so of the library.

SMILES	MEKK2 mut-MEK5	MEKK3 PB1 HTS	ABCG2 block	MEKK2wt PB1 HTS	ABCB1 block	WT yeast gro inh
CCOc1ccc(N(CC(=O)Nc2ccc(C)c(C)c2)S(=O)(=O)c2c(C)noc2C)cc1	7	112	5	134*	1	9
CC(C)(C)c1ccc(COC(=O)Nc2ccc(F)cc2)cc1	2	102	3	104	0	-13
CCOc1ccc2c(c1)C(C)=CC(C)(C)N2S(=O)(=O)c1ccc(C)cc1	-12	103	10	95	0	72*
O=C(Nc1ccccc1-c1ccccc1)c1cccc(C(F)(F)F)c1	2	94	8	93	0	13
COc1ccccc1C(=O)NC(=S)/C=C1/N(C)c2ccccc2C1(C)C	-1	103	-1	94	0	78*
COc1ccc(C)cc1NC(=S)NC(C)c1ccc(OC)c(OC)c1 (configuration not stated)	-3	97	6	96	2	64*
Clc1nc(N2CCOCC2)ncc1Br	2	91	·	-4.0*	·	·
Cc1cc(C)n2nc(CCCCc3nc4nc(C)cc(C)n4n3)nc2n1	6	106	2	104	1	-16
COC(=O)C/C=C/[C@@H](C)[C@@H](/C=N/OC[C@@H](C)[C@H](OCc1ccccc1)C(C)C)NS(=O)(=O)c1ccc(C)cc1	-3	108	3	104	1	4
c1ccc(C2C/C(=N\N3CCOCC3)c3ccccc3O2)cc1 (configuration not stated)	-4	91	2	91	-1	-8
COc1ccc(S(=O)(=O)N2CC3CCCN3c3ccc(C(F)(F)F)cc32)cc1 (configuration not stated)	-4	102	7	97	1	8
Cc1cc(OCC(=O)NNC(=O)c2cccnc2)cc(C)c1Cl	-3	101	·	98	·	·
CCOc1ccc2ncc(S(=O)(=O)c3ccccc3)c(N3CCN(c4ccc(OC)cc4)CC3)c2c1	-1	100	20	102	22	52
COc1ccc(-n2nc3c(N4CCC(C(=O)N5CCC(C)CC5)CC4)nnc(C)c3c2C)cc1	920*	139*	·	476*	·	·
CCNc1nc(Sc2ccc(C)cc2)cc(C(F)(F)F)n1	-5	99	2	97	1	85*
CN1CCN(CCCNC(=O)c2ccc3c(Cl)c4c(nc3c2)CCCC4)CC1	2	101	·	110	·	·
S=C1NC(C23CC4CC(CC(C4)C2)C3)=CC(c2ccc3c(c2)OCO3)N1 (configuration not stated)	-43	111	0	95	0	77*
CCCc1ccc(/C=C2\C(=O)c3ccccc3C(O)=C2C(=O)OCC)cc1	0	105	-2	93	7	59*
O=C(CCCC(=O)NC1CCCC1)NC1CCCC1	-2	94	2	96	1	5
CCCCn1c(N)c(N(CC(C)C)C(=O)c2ccc(Br)s2)c(=O)[nH]c1=O	6	99	·	100	·	·
Fc1cccc(CCN2C(=S)NC[C@@H]2Cc2ccccc2)c1	-4	99	2	93	0	66*
Cc1cc(Br)cc(Cl)c1OC(=O)c1ccncc1	-39	1.0*[inhibitor]	·	1.0*[inhibitor]	·	·
CCNCC(=O)N1c2ccccc2CCc2ccc(NC(C)=O)cc21	-3	93	0	102	0	-6
CCCc1cc(-c2n[nH]c(=S)n2C(C)c2ccccc2)cs1 (configuration not stated)	0	92	-1	94	0	64*
COc1ccc(CN2CCN(S(=O)(=O)c3ccc(NC(C)=O)cc3)CC2)c(OC)c1OC	-6	98	-1	99	0	-5
SMILES	MEKK2 mut-MEK5	MEKK3 PB1 HTS	ABCG2 block	MEKK2wt PB1 HTS	ABCB1 block	WT yeast gro inh
COc1ccc(CNC(=O)CCCC(=O)n2nc(C)c3ccccc32)cc1	-3	101	·	95	·	·
N=c1c2c(n(Cc3cccc(Cl)c3)c3c1CCC3)CCCC2	3	57	1	75	0	62*
N=c1c2c(n(Cc3ccc(Cl)cc3)c3c1CCC3)CCC2	7	104	1	112	0	62*
C=CC[C@]12C[C@@H](OC)C(=O)C=C1O[C@@H](c1ccc(OC)c(OC)c1)[C@H]2C	3	102	·	109	·	·
O=C(Nc1ccccc1)Nc1ccc(Cl)c([N+](=O)[O-])c1	2	102	-2	105	0	82*
Cc1nc(C(=O)N2CCc3c([nH]c4ccccc34)C2c2ccccn2)cs1 (configuration not stated)	-13	100	7	84	0	-14
COc1ccccc1NC(=O)C12CC3CC(C1)CC(c1ccc(C)cc1)(C3)C2	8	101	13	113	1	39
CCc1cc(-c2n[nH]c(=S)n2Cc2ccccc2)cs1	·	·	-1	·	-1	65*
COc1cccc(CN2CCN(C(=S)NCc3ccc(Cl)cc3)CC2)c1	0	100	4	103	2	67*
CCOc1cccc2sc(N(CCN(C)C)C(=O)/C=C/c3cccs3)nc12	26*	105	·	144*	·	·
O=C(N/N=C/c1ccccc1)c1ccc(OCc2ccccc2)cc1	-7	97	3	96	0	10
CCc1ccc(C2CC(c3cccc(OC)c3)n3nc(N)nc3N2)cc1 (configuration not stated)	-5	95	·	95	·	16
Cc1cc(Nc2ncc(Cl)cc2Cl)n(-c2ccccn2)n1	7	104	2	110	1	-8
Cc1ccc(N(C(=O)c2ccccc2Cl)C2=NC(C)CS2)c(C)c1 (configuration not stated)	-2	102	0	99	1	72*
O=C(c1ccncc1)N1N=C(c2ccc(Br)cc2)CC1c1ccccc1O (configuration not stated)	-3	101	·	93	·	·
COc1ccccc1N1CCN(C2CCCN(C(=O)CCN3CCCCO3)C2)CC1 (configuration not stated)	-2	96	·	95	·	·
O=C(O)CCCCCNC(=O)C(=O)C1C(=O)Nc2ccccc21 (configuration not stated)	2	101	·	100	·	·
C=C(C)COc1ccc(-c2[nH]ncc2-c2ccccc2OC)c(O)c1	-4	101	1	100	0	4
CCOC(=O)c1c(-c2ccccc2)csc1/N=C/C1C(=O)CCCC1=O	70*	99	-3	149	0	5
Cc1nc(-c2coc3c(CN(C)C)c(O)ccc3c2=O)cs1	5	109	1	113	0	-7
